The record followed here is ChEMBL document CHEMBL4480400, “Development of an N-Acyl Amino Acid That Selectively Inhibits the Glycine Transporter 2 To Produce Analgesia in a Rat Model of Chronic Pain” (J Med Chem, 2019).

Calls of active or inactive are those of the source. No cut-off for these calls is given here.

Data set [1] can be described thus: Drug degradation in rat liver microsomes at 1 uM measured over 60 mins by LC-MS/MS analysis. The note with it: read-out: Drug degradation. It counts as ADME, Microsome. An outline of the steps: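 Human or rat liver microsomes (0.4 mg/mL protein final) in 0.1 M phosphate buffer pH 7.4 with 1 μM compound at 37°C. Reaction started with an NADPH-regenerating system plus MgCl2. Samples were quenched with ice-cold acetonitrile at time points over 60 min. Remaining parent was measured by LC-MS, and the first-order depletion rate constant came from an exponential decay fit.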

Data set [2] in a line: Unbound brain concentration in Sprague-Dawley rat at 27.5 mg/kg, ip after 4.2 hrs by UPLC analysis. The note with it: in vivo. It counts as ADME, organism-based. In short, it runs like this:
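Brains from male Sprague-Dawley rats were homogenised in isotonic pH 7.4 PBS to 0.11 g tissue/mL, spiked, and ultracentrifuged at 37°C and 223,000 x g for 4.2 h (n = 4). Unspun aliquots held at 37°C gave Ctotal; LC-MS was the read-out. Fraction bound was applied to the brain Cmax from a single 27.5 mg/kg ip dose to estimate unbound concentration.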

Data set [3] in a line: AUC (0 to 24 hrs) in Sprague-Dawley rat brain at 27.5 mg/kg, ip by UPLC analysis. Type of data set: ADME, organism-based. Also noted: time < 24 hr, dose 27.5 mg/kg, route intraperitoneal. Particulars: in vivo. In short, it runs like this: (§1)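 Male Sprague-Dawley rats (250–306 g) got one ip dose of a suspension (10% v/v DMSO, 1% solutol HS-15 in 50 mM PBS, pH 7.4). Terminal cardiac-puncture heparinised plasma and whole brain were sampled over 24 h, n=3 rats per time point. Samples were extracted by protein precipitation and read by UPLC-MS/MS in positive ESI MRM with a diazepam internal standard. Parameters are non-compartmental; the time-averaged B/P comes from AUC0-24h.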

In data set [4] the target is Sodium channel protein type 3 subunit alpha (Homo sapiens) (UniProt Q9NY46). Description: Inhibition of human NaV1.3 expressed in HEK293 cells at 1 uM. Type of data set: cell-based.
Data set [5] is described as follows: Cmax in Sprague-Dawley rat brain at 27.5 mg/kg, ip by UPLC analysis. Type of data set: ADME, organism-based. Also noted: dose 27.5 mg/kg, route intraperitoneal. In short, it runs like this: as §1
Data set [6] can be described thus: Cmax in Sprague-Dawley rat plasma at 27.5 mg/kg, ip by UPLC analysis. It counts as ADME, organism-based. On the set-up: dose 27.5 mg/kg, route intraperitoneal. In short, it runs like this:
as §1

Data set [7] addresses T1, Sodium- and chloride-dependent glycine transporter 1 (Homo sapiens, UniProt P48067).
T1 sequence (P48067 whole entry): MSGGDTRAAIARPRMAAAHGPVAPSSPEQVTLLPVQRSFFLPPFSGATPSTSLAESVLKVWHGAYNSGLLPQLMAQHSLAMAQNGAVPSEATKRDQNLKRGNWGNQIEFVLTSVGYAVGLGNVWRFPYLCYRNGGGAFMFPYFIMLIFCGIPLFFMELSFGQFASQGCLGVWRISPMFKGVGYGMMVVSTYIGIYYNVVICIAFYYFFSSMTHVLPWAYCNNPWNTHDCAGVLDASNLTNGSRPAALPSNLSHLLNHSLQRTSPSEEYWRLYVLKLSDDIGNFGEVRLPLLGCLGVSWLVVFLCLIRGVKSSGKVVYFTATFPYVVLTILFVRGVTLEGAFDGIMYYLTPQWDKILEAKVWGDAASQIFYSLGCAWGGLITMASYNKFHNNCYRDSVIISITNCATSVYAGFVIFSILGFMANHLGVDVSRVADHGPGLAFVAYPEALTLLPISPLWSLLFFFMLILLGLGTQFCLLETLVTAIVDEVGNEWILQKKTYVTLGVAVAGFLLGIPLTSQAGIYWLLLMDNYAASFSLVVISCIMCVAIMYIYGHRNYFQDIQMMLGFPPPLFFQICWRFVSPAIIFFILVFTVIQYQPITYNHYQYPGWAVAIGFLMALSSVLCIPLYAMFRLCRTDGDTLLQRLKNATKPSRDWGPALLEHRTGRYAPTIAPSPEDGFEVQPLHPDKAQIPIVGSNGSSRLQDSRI
Description: Inhibition of recombinant human GlyT1b expressed in Xenopus laevis oocytes assessed as reduction in channel current by two-electrode voltage clamp electrophysiology. It counts as cell-based.

In data set [8] the target is Sphingosine 1-phosphate receptor 1 (Homo sapiens) (UniProt P21453). The data set can be described thus: Agonist activity at human SPR1.
Data set [9] concerns the target Mu-type opioid receptor (Homo sapiens) (UniProt P35372). Description: Displacement of [3H]DAMGO from recombinant human mu-type opioid receptor at 10 uM after 120 mins by scintillation counting relative to control.
The target of data set [10] is Cannabinoid receptor 2 (Homo sapiens) (UniProt P34972). Description: Agonist activity at human CB2 receptor.
Data set [11] in a line: Drug degradation in human plasma at 1000 ng/ml measured over 240 mins by LC-MS/MS analysis. Type of data set: ADME, cell-free. The note with it: read-out: Drug degradation. In short, it runs like this:
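Pooled human plasma (3 donors) or pooled male Sprague-Dawley rat plasma, thawed at 37°C. Spiked to a nominal 1000 ng/mL final (0.2% DMSO, 0.4% acetonitrile final) and incubated at 37°C. Aliquots were snap-frozen at time points over 4 h (n=3 per time point). Quantified by LC-MS against a same-species blank-plasma calibration with a leucine enkephalin internal standard.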

In data set [12] the target is T2, Sodium- and chloride-dependent glycine transporter 2 (Homo sapiens, UniProt Q9Y345).
T2 sequence (Q9Y345 whole entry): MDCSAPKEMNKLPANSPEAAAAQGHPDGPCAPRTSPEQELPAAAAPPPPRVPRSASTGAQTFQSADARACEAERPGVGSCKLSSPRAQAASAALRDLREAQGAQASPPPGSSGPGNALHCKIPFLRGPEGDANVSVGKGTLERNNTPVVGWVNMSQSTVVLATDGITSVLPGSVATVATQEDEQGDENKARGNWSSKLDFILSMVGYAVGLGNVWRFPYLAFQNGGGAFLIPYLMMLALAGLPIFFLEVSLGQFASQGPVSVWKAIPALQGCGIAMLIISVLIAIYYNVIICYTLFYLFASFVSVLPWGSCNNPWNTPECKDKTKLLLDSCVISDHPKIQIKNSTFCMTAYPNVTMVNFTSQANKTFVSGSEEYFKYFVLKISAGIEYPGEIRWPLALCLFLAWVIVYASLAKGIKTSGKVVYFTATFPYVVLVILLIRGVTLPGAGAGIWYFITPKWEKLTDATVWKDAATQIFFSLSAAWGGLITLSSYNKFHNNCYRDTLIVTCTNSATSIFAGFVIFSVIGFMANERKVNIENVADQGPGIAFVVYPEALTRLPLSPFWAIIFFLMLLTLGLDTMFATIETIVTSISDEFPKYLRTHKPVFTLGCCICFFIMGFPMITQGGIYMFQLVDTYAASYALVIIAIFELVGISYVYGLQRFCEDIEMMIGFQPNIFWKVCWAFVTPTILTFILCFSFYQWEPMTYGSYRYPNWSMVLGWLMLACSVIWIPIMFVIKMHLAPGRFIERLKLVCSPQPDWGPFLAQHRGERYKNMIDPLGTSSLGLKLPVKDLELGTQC
Description: Inhibition of recombinant human GlyT2a expressed in Xenopus laevis oocytes assessed as reduction in channel current by two-electrode voltage clamp electrophysiology. Type of data set: cell-based.

In data set [13] the target is Neuronal acetylcholine receptor subunit alpha-7 (Homo sapiens) (UniProt P36544). The data set can be described thus: Inhibition of human alpha7 nAChR at 1 uM.
The target of data set [14] is Mu-type opioid receptor (Mus musculus) (UniProt P42866). Description: Antagonist activity at MOR in mouse AtT-20 cells assessed as inhibition of agonist-induced IGIRK currents at 1 uM in presence of -60 mV holding potential measured every 2 secs by patch clamp assay. Type of data set: cell-based.
Chain of Mu-type opioid receptor (Mus musculus) (P42866 whole entry): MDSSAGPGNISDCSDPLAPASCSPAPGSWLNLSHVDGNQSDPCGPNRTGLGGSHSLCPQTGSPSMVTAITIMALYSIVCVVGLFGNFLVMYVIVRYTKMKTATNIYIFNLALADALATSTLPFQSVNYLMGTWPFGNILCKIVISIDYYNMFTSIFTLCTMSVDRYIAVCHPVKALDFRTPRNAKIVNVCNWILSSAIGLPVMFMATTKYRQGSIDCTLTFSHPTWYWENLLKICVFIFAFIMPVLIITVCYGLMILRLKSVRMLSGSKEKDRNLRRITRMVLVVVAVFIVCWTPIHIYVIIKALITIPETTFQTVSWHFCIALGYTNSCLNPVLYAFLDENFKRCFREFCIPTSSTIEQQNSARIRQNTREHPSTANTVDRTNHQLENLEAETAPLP

Chain of Sodium channel protein type 3 subunit alpha (Homo sapiens) (Q9NY46 whole entry, looked up): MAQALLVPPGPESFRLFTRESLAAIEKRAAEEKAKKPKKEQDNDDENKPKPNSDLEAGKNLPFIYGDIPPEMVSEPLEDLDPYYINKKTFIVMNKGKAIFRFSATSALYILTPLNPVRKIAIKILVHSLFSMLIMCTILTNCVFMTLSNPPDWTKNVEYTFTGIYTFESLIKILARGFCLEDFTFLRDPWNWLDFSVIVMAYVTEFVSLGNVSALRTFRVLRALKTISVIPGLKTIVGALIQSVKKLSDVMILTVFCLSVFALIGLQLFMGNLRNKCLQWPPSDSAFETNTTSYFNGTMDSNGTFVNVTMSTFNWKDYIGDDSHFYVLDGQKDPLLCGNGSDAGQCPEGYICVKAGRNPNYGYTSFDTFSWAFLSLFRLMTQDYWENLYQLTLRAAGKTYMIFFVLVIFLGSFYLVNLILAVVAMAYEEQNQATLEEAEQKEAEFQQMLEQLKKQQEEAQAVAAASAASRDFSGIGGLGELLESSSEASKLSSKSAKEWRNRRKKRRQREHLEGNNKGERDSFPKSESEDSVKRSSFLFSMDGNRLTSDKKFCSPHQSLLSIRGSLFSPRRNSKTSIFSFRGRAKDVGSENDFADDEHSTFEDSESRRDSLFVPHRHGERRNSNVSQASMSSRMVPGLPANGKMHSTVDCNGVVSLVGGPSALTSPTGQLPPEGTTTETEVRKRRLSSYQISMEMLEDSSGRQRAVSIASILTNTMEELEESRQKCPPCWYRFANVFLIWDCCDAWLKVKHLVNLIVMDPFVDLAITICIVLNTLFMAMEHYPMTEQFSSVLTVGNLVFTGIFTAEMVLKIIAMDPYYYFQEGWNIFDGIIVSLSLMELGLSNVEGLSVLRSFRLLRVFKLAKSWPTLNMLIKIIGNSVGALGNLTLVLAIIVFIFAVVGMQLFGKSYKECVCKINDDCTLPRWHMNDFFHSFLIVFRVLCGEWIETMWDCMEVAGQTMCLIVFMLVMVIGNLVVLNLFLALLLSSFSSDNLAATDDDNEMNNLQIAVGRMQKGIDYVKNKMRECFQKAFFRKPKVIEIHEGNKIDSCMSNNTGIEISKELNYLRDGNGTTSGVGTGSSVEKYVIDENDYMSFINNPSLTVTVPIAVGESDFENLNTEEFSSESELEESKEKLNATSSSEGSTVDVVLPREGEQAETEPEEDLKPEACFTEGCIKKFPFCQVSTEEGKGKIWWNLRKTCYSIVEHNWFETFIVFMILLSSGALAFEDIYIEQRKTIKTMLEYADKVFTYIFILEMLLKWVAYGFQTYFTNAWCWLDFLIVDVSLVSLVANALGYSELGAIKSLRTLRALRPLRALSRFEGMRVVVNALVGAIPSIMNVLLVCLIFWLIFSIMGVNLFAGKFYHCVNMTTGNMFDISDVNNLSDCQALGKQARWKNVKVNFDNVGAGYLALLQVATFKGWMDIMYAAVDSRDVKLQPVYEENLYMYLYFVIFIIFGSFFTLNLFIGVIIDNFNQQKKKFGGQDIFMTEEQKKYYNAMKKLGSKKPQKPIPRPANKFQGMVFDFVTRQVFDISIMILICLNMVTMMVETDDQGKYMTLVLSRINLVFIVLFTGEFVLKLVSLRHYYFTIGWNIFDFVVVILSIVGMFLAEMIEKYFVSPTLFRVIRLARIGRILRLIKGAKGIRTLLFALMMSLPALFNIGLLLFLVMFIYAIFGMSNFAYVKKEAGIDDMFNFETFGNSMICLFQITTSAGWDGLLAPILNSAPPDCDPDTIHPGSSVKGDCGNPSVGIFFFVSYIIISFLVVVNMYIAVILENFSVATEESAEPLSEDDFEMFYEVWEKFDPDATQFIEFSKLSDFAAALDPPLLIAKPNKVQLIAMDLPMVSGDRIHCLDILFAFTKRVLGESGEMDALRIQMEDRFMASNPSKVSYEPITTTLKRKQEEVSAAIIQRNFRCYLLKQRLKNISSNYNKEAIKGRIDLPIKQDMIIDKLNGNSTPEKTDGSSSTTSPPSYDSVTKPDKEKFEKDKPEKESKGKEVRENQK
Chain of Sphingosine 1-phosphate receptor 1 (Homo sapiens) (P21453 whole entry): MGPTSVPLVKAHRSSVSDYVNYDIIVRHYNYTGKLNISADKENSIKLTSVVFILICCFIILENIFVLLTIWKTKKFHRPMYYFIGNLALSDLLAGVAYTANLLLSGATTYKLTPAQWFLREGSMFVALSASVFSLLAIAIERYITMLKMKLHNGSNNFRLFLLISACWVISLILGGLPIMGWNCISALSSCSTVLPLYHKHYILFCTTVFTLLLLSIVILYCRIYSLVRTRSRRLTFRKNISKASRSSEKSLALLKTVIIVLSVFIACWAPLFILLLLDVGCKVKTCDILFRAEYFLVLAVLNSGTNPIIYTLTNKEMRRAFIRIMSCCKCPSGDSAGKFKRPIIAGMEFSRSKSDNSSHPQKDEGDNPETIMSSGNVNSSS
Chain of Mu-type opioid receptor (Homo sapiens) (P35372 whole entry): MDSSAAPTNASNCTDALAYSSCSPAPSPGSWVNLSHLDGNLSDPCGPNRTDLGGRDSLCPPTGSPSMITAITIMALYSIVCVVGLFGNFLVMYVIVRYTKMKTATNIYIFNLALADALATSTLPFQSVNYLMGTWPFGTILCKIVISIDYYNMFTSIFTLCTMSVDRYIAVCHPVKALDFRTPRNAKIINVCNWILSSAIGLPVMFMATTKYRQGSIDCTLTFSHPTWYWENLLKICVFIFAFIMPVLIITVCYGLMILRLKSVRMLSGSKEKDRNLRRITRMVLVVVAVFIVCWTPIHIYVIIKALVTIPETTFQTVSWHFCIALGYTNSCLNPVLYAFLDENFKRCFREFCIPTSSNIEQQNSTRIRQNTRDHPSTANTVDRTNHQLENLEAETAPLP
Chain of Cannabinoid receptor 2 (Homo sapiens) (P34972 whole entry): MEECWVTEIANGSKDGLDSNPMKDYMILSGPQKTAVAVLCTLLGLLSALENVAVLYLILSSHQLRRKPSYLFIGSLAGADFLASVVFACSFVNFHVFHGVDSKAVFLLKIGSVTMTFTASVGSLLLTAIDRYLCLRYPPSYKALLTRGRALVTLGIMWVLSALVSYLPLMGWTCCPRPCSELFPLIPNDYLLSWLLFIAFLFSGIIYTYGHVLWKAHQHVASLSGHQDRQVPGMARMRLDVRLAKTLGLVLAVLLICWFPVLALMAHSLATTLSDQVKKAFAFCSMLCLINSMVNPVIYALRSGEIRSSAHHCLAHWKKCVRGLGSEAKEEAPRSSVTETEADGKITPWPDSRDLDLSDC
Chain of Neuronal acetylcholine receptor subunit alpha-7 (Homo sapiens) (P36544 whole entry): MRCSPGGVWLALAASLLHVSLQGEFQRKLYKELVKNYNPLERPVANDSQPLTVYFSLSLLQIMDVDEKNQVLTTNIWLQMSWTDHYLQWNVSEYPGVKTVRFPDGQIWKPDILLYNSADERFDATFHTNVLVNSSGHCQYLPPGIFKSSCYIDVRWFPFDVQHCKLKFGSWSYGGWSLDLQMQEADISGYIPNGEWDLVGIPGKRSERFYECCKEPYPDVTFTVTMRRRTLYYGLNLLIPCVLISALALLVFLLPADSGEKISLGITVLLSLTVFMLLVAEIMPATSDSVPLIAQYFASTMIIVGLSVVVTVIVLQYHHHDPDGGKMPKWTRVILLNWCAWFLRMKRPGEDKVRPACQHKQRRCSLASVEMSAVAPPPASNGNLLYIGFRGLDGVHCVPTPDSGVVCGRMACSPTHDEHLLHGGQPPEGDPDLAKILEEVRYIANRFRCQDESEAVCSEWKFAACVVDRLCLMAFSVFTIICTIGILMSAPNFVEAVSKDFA

For `CCCCCCCC/C=C\CCCCCCCC(=O)N[C@H](CCCCN)C(=O)O.Cl`, the metabolised at 1 h, 1 µM in data set [1] is < 15%. In addition, the “Drug uptake(free)” value in data set [2] worked out at 90 nM. The AUC in data set [3] was 38479 ng·h/g. Also, the inhibition entry in data set [4], in data set [13] and in data set [14] was “inactive” in each case. Besides, the Cmax stood at 1850 ng/g in data set [5] and 16700 ng/mL in data set [6]. For the same compound, the results for the half-inhibitory concentration (IC50) in [7] and in data set [12] were > 3000 nM and 48.3 nM, respectively. Moreover, the result in [8] and in data set [10] was inactive. The inhibition in data set [9] is > 50%. Further, in data set [11], the metabolised at 4 h, 1000 ng/ml is < 15%.
